Experimental data taken from ChEMBL document CHEMBL4261516, “Design, synthesis and pharmacological evaluation of new 2-oxo-quinoline derivatives containing α-aminophosphonates as potential antitumor agents” (Medchemcomm, 2017).
Calls of active or inactive are those of the source. The rule behind the calls is not given here.

What was measured:
L02 = test: Cytotoxicity against human HL-7702 cells after 48 hrs by MTT assay; assay type: cell-based; conditions: L02, 48 h
How it was run: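 HepG2, SK-OV-3, NCI-H460 and HL 7702 lines grown as monolayers in DMEM with 10% FBS plus penicillin/streptomycin at 37 °C, 5% CO2. Exponentially growing cells were seeded and exposed to the indicated concentrations for 48 h. MTT was then added for 4 h at 37 °C, formazan was dissolved in DMSO, and OD was read at 490 nm. Each concentration was run in triplicate wells, with three independent runs per line.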

HepG2 [1] = test: Cell cycle arrest in human HepG2 cells assessed as accumulation at S phase at 8 uM after 48 hrs by propidium iodide staining-based flow cytometric method (reference value: 30.49%); assay type: functional
HepG2 [2] = test: Cell cycle arrest in human HepG2 cells assessed as accumulation at G1 phase at 10 uM after 48 hrs by propidium iodide staining-based flow cytometric method (reference value: 50.47%); assay type: functional
HepG2 [3] = test: Cell cycle arrest in human HepG2 cells assessed as accumulation at G2 phase at 10 uM after 48 hrs by propidium iodide staining-based flow cytometric method (reference value: 19.04%); assay type: functional
HepG2 [4] = test: Cell cycle arrest in human HepG2 cells assessed as accumulation at S phase at 10 uM after 48 hrs by propidium iodide staining-based flow cytometric method (reference value: 30.49%); assay type: functional
HepG2 [5] = test: Cell cycle arrest in human HepG2 cells assessed as accumulation at G1 phase at 12 uM after 48 hrs by propidium iodide staining-based flow cytometric method (reference value: 50.47%); assay type: functional
HepG2 [6] = test: Cell cycle arrest in human HepG2 cells assessed as accumulation at G2/M phase after 48 hrs by propidium iodide staining-based flow cytometric method; assay type: functional
HepG2 [7] = test: Downregulation of cyclin B1 expression in human HepG2 cells after 48 hrs by Western blot method; assay type: functional, cell-based
HepG2 [8] = test: Downregulation of CDK1 expression in human HepG2 cells after 48 hrs by Western blot method; assay type: functional, cell-based
HepG2 [9] = test: Downregulation of CDC25C expression in human HepG2 cells after 48 hrs by Western blot method; assay type: functional, cell-based
HepG2 [10] = test: Upregulation of p53 expression in human HepG2 cells after 48 hrs by Western blot method; assay type: functional, cell-based
HepG2 [11] = test: Upregulation of p21 expression in human HepG2 cells after 48 hrs by Western blot method; assay type: functional, cell-based
HepG2 [12] = test: Upregulation of p27 expression in human HepG2 cells after 48 hrs by Western blot method; assay type: functional, cell-based
HepG2 [13] = test: Disruption of mitochondrial membrane potential in human HepG2 cells at 10 uM after 12 hrs by JC1 staining-based fluorescent microscopic method; assay type: functional, cell-based
HepG2 [14] = test: Induction of morphological changes in human HepG2 cells at 10 uM after 12 hrs by Hoechst 33258 staining-based fluorescent microscopic method; assay type: functional, cell-based
How it was run: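 Cells were treated on cover slips, fixed in 4% paraformaldehyde for 10 min and washed with PBS. They were stained with Hoechst 33258 for 5 min, washed again, and nuclei were examined by fluorescence microscopy (excitation 350 nm, emission 460 nm).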

HepG2 [15] = test: Induction of apoptosis in human HepG2 cells assessed as pycnosis at 10 uM after 24 hrs by acridine orange/ethidium bromide staining-based fluorescent microscopic method; assay type: functional, cell-based
How it was run: (§1)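 Cells were plated at 5×10^4 cells/mL on sterile cover slips. Medium was replaced with fresh medium containing 10% FBS plus compound. After treatment, cover slips were inverted onto slides with acridine orange/ethidium bromide stain and viewed by fluorescence microscopy.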

HepG2 [16] = test: Induction of apoptosis in human HepG2 cells assessed as membrane blebbing at 10 uM after 24 hrs by acridine orange/ethidium bromide staining-based fluorescent microscopic method; assay type: functional, cell-based; how it was run: as §1
HepG2 [17] = test: Induction of apoptosis in human HepG2 cells assessed as late apoptotic cells at 8 uM after 24 hrs by annexin V/[…] staining-based fluorescent microscopic method (reference value: 1.91%); assay type: functional
HepG2 [18] = test: Induction of apoptosis in human HepG2 cells assessed as necrotic cells at 8 uM after 24 hrs by annexin V/[…] staining-based fluorescent microscopic method (reference value: 0.28%); assay type: functional
HepG2 [19] = test: Induction of apoptosis in human HepG2 cells assessed as early apoptotic cells at 10 uM after 24 hrs by annexin V/[…] staining-based fluorescent microscopic method (reference value: 6.50%); assay type: functional
HepG2 [20] = test: Induction of apoptosis in human HepG2 cells assessed as late apoptotic cells at 10 uM after 24 hrs by annexin V/[…] staining-based fluorescent microscopic method (reference value: 1.91%); assay type: functional
HepG2 [21] = test: Induction of apoptosis in human HepG2 cells assessed as necrotic cells at 10 uM after 24 hrs by annexin V/[…] staining-based fluorescent microscopic method (reference value: 0.28%); assay type: functional
HepG2 [22] = test: Induction of apoptosis in human HepG2 cells assessed as viable cells at 10 uM after 24 hrs by annexin V/[…] staining-based fluorescent microscopic method (reference value: 91.31%); assay type: functional; conditions: HepG2, 24 h, read-out: Activity
HepG2 [23] = test: Induction of apoptosis in human HepG2 cells assessed as early apoptotic cells at 12 uM after 24 hrs by annexin V/[…] staining-based fluorescent microscopic method (reference value: 6.50%); assay type: functional
HepG2 [24] = test: Induction of apoptosis in human HepG2 cells assessed as late apoptotic cells at 12 uM after 24 hrs by annexin V/[…] staining-based fluorescent microscopic method (reference value: 1.91%); assay type: functional
HepG2 [25] = test: Induction of apoptosis in human HepG2 cells assessed as necrotic cells at 12 uM after 24 hrs by annexin V/[…] staining-based fluorescent microscopic method (reference value: 0.28%); assay type: functional
HepG2 [26] = test: Induction of apoptosis in human HepG2 cells assessed as viable cells at 12 uM after 24 hrs by annexin V/[…] staining-based fluorescent microscopic method (reference value: 91.31%); assay type: functional; conditions: HepG2, 24 h, read-out: Activity
HepG2 [27] = test: Induction of apoptosis in human HepG2 cells assessed as downregulation of Bcl-2 levels at 8 to 12 uM after 24 hrs by Western blot method; assay type: functional, cell-based
How it was run: (§2)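 Treated HepG2 cells were lysed on ice in 1% SDS/Tris-HCl pH 7.5 buffer with EDTA, NaCl, PMSF, leupeptin and trypsin inhibitor, then cleared at 12,000 × g for 5 min. Protein was quantified by BCA, and 40–50 µg was run on 12% SDS-PAGE and blotted to PVDF. Membranes were blocked with 5% milk, incubated with primary antibody overnight at 4 °C and HRP secondary for 1 h. Detection by chemiluminescence with densitometry.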

HepG2 [28] = test: Induction of apoptosis in human HepG2 cells assessed as increase in release of mitochondrial cytochrome c into cytosol at 8 to 12 uM after 24 hrs by Western blot method; assay type: functional, cell-based; how it was run: as §2
HepG2 [29] = test: Induction of apoptosis in human HepG2 cells assessed as upregulation of caspase-3 levels at 8 to 12 uM after 24 hrs by Western blot method; assay type: functional, cell-based; how it was run: as §2
HepG2 [30] = test: Induction of apoptosis in human HepG2 cells assessed as upregulation of PARP levels at 8 to 12 uM after 24 hrs by Western blot method; assay type: functional, cell-based
HepG2 [31] = test: Induction of apoptosis in human HepG2 cells assessed as upregulation of reactive oxygen species generation at 10 uM by DCFH-DA/DAPI staining-based fluorescence microscopic method; assay type: functional, cell-based

CCOP(=O)(Cc1ccc(/N=C/c2cc3cc(C)ccc3[nH]c2=O)cc1)OCC
IC50 (L02): > 100 µM
Activity (HepG2 [1]): 30.01%
Activity (HepG2 [2]): 33.91%
Activity (HepG2 [3]): 36.92%
Activity (HepG2 [4]): 29.16%
Activity (HepG2 [5]): 25.75%
Activity (HepG2 [6]): Dose-dependent effect
Activity (HepG2 [7]): Dose-dependent effect
Activity (HepG2 [8]): Dose-dependent effect
Activity (HepG2 [9]): Dose-dependent effect
Activity (HepG2 [10]): Dose-dependent effect
Activity (HepG2 [11]): Dose-dependent effect
Activity (HepG2 [12]): Dose-dependent effect
Activity (HepG2 [13]): Active
Activity (HepG2 [14]): Active
Activity (HepG2 [15]): Active
Activity (HepG2 [16]): Active
Activity (HepG2 [17]): 15.49%
Activity (HepG2 [18]): 2.9%
Activity (HepG2 [19]): 34.38%
Activity (HepG2 [20]): 9.24%
Activity (HepG2 [21]): 0.12%
viability at 10 µM (HepG2 [22]): 56.3%
Activity (HepG2 [23]): 43.07%
Activity (HepG2 [24]): 11.83%
Activity (HepG2 [25]): 0.57%
viability at 12 µM (HepG2 [26]): 44.5%
Activity (HepG2 [27]): Active
Activity (HepG2 [28]): Active
Activity (HepG2 [29]): Active
Activity (HepG2 [30]): Active
Activity (HepG2 [31]): Active
